Experimental data reported in ChEMBL document CHEMBL1141088, “A new pyridazine series of GABAA alpha5 ligands” (J Med Chem, 2005).

Experiments:
[1] = target: T1, GABA-A receptor; alpha-3/beta-3/gamma-2 (Homo sapiens) (UniProt P18507+P28472+P34903); experiment: Efficacy at GABAA alpha-3-beta-3-gamma-2 receptor expressed in mouse fibroblast L(tk-) cells measured at 300 nM derived from at least three plates/day screened over a minimum of 2 days; assay type: functional, cell-based
How it was run: (§1)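 FRET membrane-potential (VIPR) assay in L(tk-) cells with receptor expression induced 24 h by 1 µM dexamethasone. Dye-loaded 30 min in low-Cl- HEPES buffer pH 7.4: 4 µM CC2-DMPE, 1 µM DiSBAC2(3), 0.5 mM tartrazine. Basal read 8 s, compound at 300 nM, half-maximal GABA 22 s later, 1 Hz reads. Background-subtracted 460/580 nm ratio, normalized to DMCM as -100%.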

[2] = target: T1, GABA-A receptor; alpha-3/beta-3/gamma-2 (Homo sapiens); experiment: Maximum inhibition of GABA EC20 response at GABA-A receptor alpha-3-beta-3-gamma-2,n=3; assay type: protein-complex assay
How it was run: (§2)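 Whole-cell patch clamp of L(tk-) cells stably expressing human α1, α3 or α5 β3γ2s, perfused with bicarbonate saline pH 7.2, CsCl pipette solution pH 7.3. Drugs applied by double-barrelled pipette; GABA in 5 s pulses at 30 s intervals. Modulation measured against a GABA EC20 set for each cell; curves fitted to a Hill equation.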

[3] = target: T2, GABA-A receptor; alpha-5/beta-3/gamma-2 (Homo sapiens, UniProt P18507+P28472+P31644); experiment: Displacement of [3H]-Ro- 15-1788 binding from human recombinant Gamma-aminobutyric acid A receptor alpha-5-beta-3-gamma-2 expressed in mouse fibroblast L(tk-) cells (30 min at 24 degrees C, pH 7.4); assay type: cell-based
T2 sequence (P18507 whole entry): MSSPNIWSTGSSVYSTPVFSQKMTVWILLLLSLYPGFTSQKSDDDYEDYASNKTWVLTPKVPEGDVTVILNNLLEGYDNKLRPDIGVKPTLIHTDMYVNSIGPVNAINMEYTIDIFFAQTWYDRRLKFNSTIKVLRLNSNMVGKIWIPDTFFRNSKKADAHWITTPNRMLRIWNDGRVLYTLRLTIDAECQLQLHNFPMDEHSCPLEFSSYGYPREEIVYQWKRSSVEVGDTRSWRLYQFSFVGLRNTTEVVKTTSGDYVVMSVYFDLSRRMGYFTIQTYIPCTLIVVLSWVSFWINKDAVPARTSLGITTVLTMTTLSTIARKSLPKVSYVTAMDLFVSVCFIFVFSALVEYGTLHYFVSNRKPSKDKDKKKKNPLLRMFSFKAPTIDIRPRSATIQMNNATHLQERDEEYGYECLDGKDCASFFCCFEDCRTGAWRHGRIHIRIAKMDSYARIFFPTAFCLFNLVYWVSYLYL
T2 sequence (P28472 whole entry): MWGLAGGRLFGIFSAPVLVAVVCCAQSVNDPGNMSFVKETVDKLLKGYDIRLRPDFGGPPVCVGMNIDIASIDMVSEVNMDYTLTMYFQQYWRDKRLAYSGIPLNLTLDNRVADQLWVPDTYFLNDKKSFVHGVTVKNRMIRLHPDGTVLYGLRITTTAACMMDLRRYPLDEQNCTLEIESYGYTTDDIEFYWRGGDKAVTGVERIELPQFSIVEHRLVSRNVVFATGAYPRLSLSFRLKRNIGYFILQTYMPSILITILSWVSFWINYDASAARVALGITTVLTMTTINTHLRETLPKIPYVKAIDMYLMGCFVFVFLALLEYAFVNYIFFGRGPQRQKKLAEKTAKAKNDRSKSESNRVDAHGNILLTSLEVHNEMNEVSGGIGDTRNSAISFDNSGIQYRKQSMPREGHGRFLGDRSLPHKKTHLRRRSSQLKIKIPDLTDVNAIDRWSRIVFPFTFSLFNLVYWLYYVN
T2 sequence (P31644 whole entry): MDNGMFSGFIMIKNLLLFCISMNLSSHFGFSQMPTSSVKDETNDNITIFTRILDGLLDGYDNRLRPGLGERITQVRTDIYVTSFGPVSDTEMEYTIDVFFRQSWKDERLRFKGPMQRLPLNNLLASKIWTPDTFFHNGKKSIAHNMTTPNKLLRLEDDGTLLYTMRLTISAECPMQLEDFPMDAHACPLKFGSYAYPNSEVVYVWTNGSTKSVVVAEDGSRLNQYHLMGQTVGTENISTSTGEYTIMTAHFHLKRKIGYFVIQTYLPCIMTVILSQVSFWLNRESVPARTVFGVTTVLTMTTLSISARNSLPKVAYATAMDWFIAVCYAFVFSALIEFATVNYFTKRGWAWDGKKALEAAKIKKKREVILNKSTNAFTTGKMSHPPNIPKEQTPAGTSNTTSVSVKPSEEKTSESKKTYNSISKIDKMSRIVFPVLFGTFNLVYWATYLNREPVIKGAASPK
How it was run: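 Membranes from L(tk-) cells stably expressing human α1, α3 or α5 β3γ2 in 50 mM Tris pH 7.4. [3H]Ro15-1788 at 1.8 nM final, 30 min at 24 °C. Nonspecific binding set with 10 µM flunitrazepam, total binding in 0.1% DMSO. Filtration, scintillation counting. Ki is mean ± SEM of ≥3 independent determinations.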

[4] = target: GABA-A receptor; alpha-5/beta-3/gamma-2 (Homo sapiens) (UniProt P18507+P28472+P31644); experiment: Efficacy at GABAA alpha-5-beta-3-gamma-2 receptor expressed in mouse fibroblast L(tk-) cells measured at 300 nM derived from at least three plates/day screened over a minimum of 2 days; assay type: functional, cell-based; how it was run: as §1
[5] = Clearance of compound determined after iv administration at 1 mg/kg dose as a solution(1 mg/mL) in a PEG 300:H2O(3:1); assay type: ADME, organism-based; design: dose 1 mg/kg, route intravenous; settings: rat, in vivo
How it was run: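 Single rat, cannulated, given 100 units heparin, recovered 48 h, fasted overnight. Dosed 1 mg/kg iv bolus (1 mL/kg) in PEG 300:water 3:1. Serial blood sampled to 6 h and plasma analysed by LC-MS/MS with diazepam internal standard. Cl in mL/min/kg from plasma, T1/2 in hours from 1–3 h data, Vdss in L/kg.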

[6] = target: T2, GABA-A receptor; alpha-5/beta-3/gamma-2; experiment: Negative logarithm of effective concentration against GABA-A alpha-5-beta-3-gamma-2 receptor; assay type: protein-complex assay; how it was run: as §2
[7] = target: GABA-A receptor; alpha-1/beta-3/gamma-2 (Homo sapiens) (UniProt P14867+P18507+P28472); experiment: Maximum inhibition of GABA EC20 response at GABA-A receptor alpha-1-beta-3-gamma-2, n=4; assay type: protein-complex assay; how it was run: as §2

N#Cc1cccc(-c2cnnc(-c3ccccc3)c2)c1
Efficacy [1]: -4 | Maximum inhibition [2]: -16% | Ki [3]: 5.2 nM | Efficacy [4]: -32 | clearance [5]: 36 mL/min/kg | EC50 [6]: 7.41 nM | Maximum inhibition [7]: -23%
